Measurements of several laboratories.
Lines come from different studies, so protocols differ.
Cell line: HepG2
Effect on: cell growth or viability

SMILES | method | time | CC50 [µM]
N=C(N)N1CC=C(c2coc(C(=O)Nc3ccc(C4=CCN(C(=N)N)CC4)c(F)c3)c2)CC1 | MTS | 24 h | 129
COc1ccc(NC(=O)N2CCCCN3[C@H](COCCC(=O)O)[C@H](c4ccc(C#Cc5ccccc5)cc4)[C@@H]3C2)cc1 |  |  | > 40
Cc1cc(Nc2ccc(S(F)(F)(F)(F)F)cc2)n2ncnc2n1 |  |  | > 50
COC(=O)c1c(C)ncn1CC(c1c[nH]c2ccc(C)cc12)c1c[nH]c2ccc(C)cc12 | MTS | 24 h | > 20
CC(C)c1c(C(=O)Nc2ccccc2)c(-c2ccccc2)c(-c2ccc(F)cc2)n1CC[C@@H](O)C[C@@H](O)CC(=O)O | MTT | 24 h | ~100
COC(=O)c1c(C)ncn1CC(c1cn(C)c2ccccc12)c1cn(C)c2ccccc12 | MTS | 24 h | > 20
CC(=O)Nc1ccc(O)cc1 | ATP luminescence |  | > 1000
N=C(N)NCc1ccc(NC(=O)C23CCC(C(=O)Nc4ccc(C5=CCN(C(=N)N)CC5)cc4)(CC2)CC3)cc1 | MTS | 24 h | 253
O=C(c1ccc(Nc2ncc(Cl)c(-c3ccc(Cl)s3)n2)cc1)N1CCC(N2CCCC2)CC1 |  | 44 h | 5.1
CCOC(=O)c1cn(CC(c2cn(C)c3ccc(C)cc23)c2cn(C)c3ccc(C)cc23)c(C)c1C(=O)OC | MTS | 24 h | > 20
N=C(N)NCc1ccc(NC(=O)c2ccc(C(=O)Nc3ccc(C4=CCN(C(=N)N)CC4)cn3)cc2)cc1 | MTS | 24 h | 353
NCC(=O)CCC(=O)O | ATP luminescence |  | > 1000
Cc1ccc(-c2nc(Nc3ccc(C(=O)N4CCC(N5CCCC5)CC4)cc3)ncc2Cl)s1 |  | 44 h | 9.3
COc1ccc(NC(=O)N2CCCCN3C[C@H](c4ccc(C#Cc5ccccc5)cc4)[C@@H]3C2)cc1 |  |  | 10
C[C@@H]1[C@H](O)[C@@H](C)/C=C/C=C/C=C/C=C/C=C/C=C/C=C/[C@H](O[C@@H]2O[C@H](C)[C@@H](O)[C@H](N)[C@@H]2O)C[C@@H]2O[C@](O)(C[C@@H](O)C[C@@H](O)[C@H](O)CC[C@@H](O)C[C@@H](O)CC(=O)O[C@H]1C)C[C@H](O)[C@H]2C(=O)O | MTS | 24 h | 4.6
N=C(N)NCc1ccc(NC(=O)c2ccc(C(=O)Nc3cnc(C4=CCN(C(=N)N)CC4)cn3)cc2)cc1 | MTS | 24 h | 585
